Data reported in ChEMBL document CHEMBL3232947, “Inhibitory effect of turmeric curcuminoids on FLT3 expression and cell cycle arrest in the FLT3-overexpressing EoL-1 leukemic cell line” (J Nat Prod, 2014).

Columns and labels:
EOL1 [1] = assay: Reduction in Flt3 protein level in human EOL-1 cells at 3 uM after 12 hrs by Western blot analysis; format: functional; conditions: EOL1, 12 h
In short: (§1)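 Treated EoL-1 lysed in RIPA buffer, protein by Folin-Lowry, resolved on 12% SDS-PAGE; probed with rabbit polyclonal anti-FLT3 or anti-STAT5A (1:500) and anti-GAPDH (1:1000), HRP anti-rabbit secondary, chemiluminescence. Band intensities normalized to GAPDH and compared with vehicle control; mean ± SEM, three independent experiments.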

[2] = Cell cycle arrest in human EOL-1 cells assessed as accumulation at G0/G1 phase at 5 uM after 12 hrs by flow cytometry (reference value: 54 %); format: functional, cell-based; conditions: EOL1
[3] = Antiproliferative activity against human EOL-1 cells at 3 uM after 12 hrs by trypan blue exclusion assay; format: functional, EOL1
In short: (§2)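 EoL-1 cells (RPMI-1640, 10% fetal calf serum, L-glutamine, penicillin/streptomycin) exposed 12 h; viable counts by trypan blue exclusion over time; growth rate (cells/h) taken as slope of cell number vs incubation time, compared with vehicle-control growth rate.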

[4] = Antiproliferative activity against human EOL-1 cells at 5 uM after 12 hrs by trypan blue exclusion assay; format: functional, EOL1; in short: as §2
EOL1 [5] = assay: Reduction in Flt3 protein level in human EOL-1 cells at 4 uM after 24 hrs by Western blot analysis; format: functional; conditions: EOL1, 24 h; in short: as §1
EOL1 [6] = assay: Reduction in Flt3 protein level in human EOL-1 cells after 12 hrs by Western blot analysis; format: functional, cell-based; in short: as §1
EOL1 [7] = assay: Reduction in Flt3 protein level in human EOL-1 cells at 4 uM after 12 hrs by Western blot analysis; format: functional; conditions: EOL1, 12 h; in short: as §1
EOL1 [8] = assay: Reduction in STAT5A protein level in human EOL-1 cells at 5 uM after 12 hrs by Western blot analysis; format: functional; conditions: EOL1, 12 h; in short: as §1
EOL1 [9] = assay: Reduction in STAT5A protein level in human EOL-1 cells at 4 uM after 12 hrs by Western blot analysis; format: functional; conditions: EOL1, 12 h; in short: as §1
EOL1 [10] = assay: Reduction in STAT5A protein level in human EOL-1 cells at 3 uM after 12 hrs by Western blot analysis; format: functional; conditions: EOL1, 12 h; in short: as §1
EOL1 [11] = assay: Reduction in Flt3 protein level in human EOL-1 cells at 4 uM after 48 hrs by Western blot analysis; format: functional; conditions: EOL1, 48 h; in short: as §1
EOL1 [12] = assay: Reduction in STAT5A protein level in human EOL-1 cells after 12 hrs by Western blot analysis; format: functional, cell-based; in short: as §1
[13] = Cell cycle arrest in human EOL-1 cells assessed as accumulation at G0/G1 phase at 4 uM after 48 hrs by flow cytometry (reference value: 54 %); format: functional, cell-based; conditions: EOL1
[14] = Cell cycle arrest in human EOL-1 cells assessed as accumulation at G0/G1 phase at 4 uM after 12 hrs by flow cytometry (reference value: 54 %); format: functional, cell-based; conditions: EOL1
[15] = Cell cycle arrest in human EOL-1 cells assessed as accumulation at G0/G1 phase at 4 uM after 24 hrs by flow cytometry (reference value: 54 %); format: functional, cell-based; conditions: EOL1
[16] = Cell cycle arrest in human EOL-1 cells assessed as accumulation at G0/G1 phase at 3 uM after 12 hrs by flow cytometry (reference value: 54 %); format: functional, cell-based; conditions: EOL1
EOL1 [17] = assay: Reduction in Flt3 protein level in human EOL-1 cells at 5 uM after 12 hrs by Western blot analysis; format: functional; conditions: EOL1, 12 h; in short: as §1
[18] = Antiproliferative activity against human EOL-1 cells at 4 uM after 12 hrs by trypan blue exclusion assay; format: functional, EOL1; in short: as §2
[19] = Cell cycle arrest in human EOL-1 cells assessed as accumulation at G0/G1 phase after 12 hrs by flow cytometry relative to control; conditions: EOL1
[20] = Cytotoxicity against human EOL-1 cells after 48 hrs by MTT assay; format: functional, cell-based; conditions: EOL1, 48 h
In short: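 Cells seeded at 5.0 × 10^4/well, preincubated 24 h at 37 °C, then exposed to 1.56–50 μM for 48 h (0.1% DMSO vehicle); MTT 4 h at 37 °C, formazan dissolved in DMSO, A578 (ref 630 nm). IC50 = lowest concentration giving 50% growth reduction vs vehicle; mean ± SEM, three independent experiments in triplicate.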

EOL1 [21] = assay: Reduction in Flt3 protein level in human EOL-1 cells at 10 uM after 12 hrs by Western blot analysis; format: functional; conditions: EOL1, 12 h; in short: as §1
EOL1 [22] = assay: Reduction in Flt3 protein level in human EOL-1 cells at 10 uM after 24 hrs by Western blot analysis; format: functional; conditions: EOL1, 24 h; in short: as §1
EOL1 [23] = assay: Reduction in Flt3 protein level in human EOL-1 cells at 10 uM after 48 hrs by Western blot analysis; format: functional; conditions: EOL1, 48 h; in short: as §1
EOL1 [24] = assay: Reduction in Flt3 protein level in human EOL-1 cells at 15 uM after 24 hrs by Western blot analysis; format: functional; conditions: EOL1, 24 h; in short: as §1
EOL1 [25] = assay: Reduction in Flt3 protein level in human EOL-1 cells at 15 uM after 48 hrs by Western blot analysis; format: functional; conditions: EOL1, 48 h; in short: as §1

For `COc1cc(/C=C/C(=O)CC(=O)/C=C/c2ccc(O)c(OC)c2)ccc1O` [CURCUMIN], the inhibition at 3 µM (EOL1 [1]) was 17%, the Activity [2] was 75% and the Activity [3] was 17%. For the same compound, the Activity [4] was 58%, the inhibition at 4 µM (EOL1 [5]) was 33% and the inhibition (EOL1 [6]) was “Dose-dependent effect”. For the same compound, the inhibition at 4 µM (EOL1 [7]) was 37%, the inhibition at 5 µM (EOL1 [8]) was 82% and the inhibition at 4 µM (EOL1 [9]) was 44%. The inhibition at 3 µM (EOL1 [10]) was 13%, the inhibition at 4 µM (EOL1 [11]) was 12% and the inhibition (EOL1 [12]) was “Dose-dependent effect”. It also gave an Activity [13] of 54%, an Activity [14] of 71% and an Activity [15] of 58%. The Activity [16] was 66%, the inhibition at 5 µM (EOL1 [17]) was 70% and the Activity [18] was 25%. For the same compound, the Activity [19] was “Dose-dependent effect” and the IC50 [20] was 6.7 µM.

For `COc1cc(/C=C/C(O)=C/C(=O)/C=C/c2ccc(O)cc2)ccc1O` [DEMETHOXYCURCUMIN], the inhibition at 10 µM (EOL1 [21]) was 4%, the inhibition at 10 µM (EOL1 [22]) was 32% and the inhibition at 10 µM (EOL1 [23]) was 46%. The IC50 [20] was 15.6 µM.

Compound `O=C(/C=C/c1ccc(O)cc1)CC(=O)/C=C/c1ccc(O)cc1` [BISDEMETHOXYCURCUMIN] has an inhibition at 15 µM (EOL1 [24]) of 26%, an inhibition at 15 µM (EOL1 [25]) of 3% and an IC50 [20] of 22.3 µM.
